# From ChEMBL document CHEMBL3861959, “Synthesis and antiproliferative evaluation of novel 2-(4H-1,2,4-triazole-3-ylthio)acetamide derivatives as inducers of apoptosis in cancer cells” (Eur J Med Chem, 2016)
# Legend:
# [1] = Cytotoxicity against human KM12 cells assessed as cell growth at 10^-5 M after 48 hrs by SRB assay relative to control; assay type: functional; conditions: KM12, 48 h, read-out: Activity
# How it was run: (§1)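 NCI single-dose primary screen run under the US NCI protocol. Compounds tested at 10 µM across the 60-cell-line panel, with growth percent reported for each line.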
# [2] = Cytotoxicity against human SK-MEL-5 cells assessed as cell growth at 10^-5 M after 48 hrs by SRB assay relative to control; assay type: functional; conditions: SK-MEL-5, 48 h, read-out: Activity
# How it was run: (§2)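 Single-dose NCI 60-cell-line screen run under the US NCI protocol. Compounds tested at 10 µM. Read-out is growth percent for each cell line.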
# [3] = Cytotoxicity against human MDA-MB-231 cells assessed as cell growth at 10^-5 M after 48 hrs by SRB assay relative to control; assay type: functional; conditions: MDA-MB-231, 48 h, read-out: Activity; how it was run: as §1
# [4] = Cytotoxicity against human RPMI8226 cells assessed as cell growth at 10^-5 M after 48 hrs by SRB assay relative to control; assay type: functional; conditions: RPMI-8226, 48 h, read-out: Activity; how it was run: as §1
# [5] = Cytotoxicity against human HOP92 cells assessed as cell growth at 10^-5 M after 48 hrs by SRB assay relative to control; assay type: functional; conditions: HOP-92, 48 h, read-out: Activity; how it was run: as §1
# [6] = Cytotoxicity against human SK-MEL-28 cells assessed as cell growth at 10^-5 M after 48 hrs by SRB assay relative to control; assay type: functional; conditions: SK-MEL-28, 48 h, read-out: Activity; how it was run: as §2
# [7] = Cytotoxicity against human MT4 cells assessed as decrease in cell viability after 5 days by MTT assay; assay type: toxicity, cell-based
# How it was run: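 MT-4 cells in mock-infected wells of the anti-HIV MTT setup. Compounds in serial five-fold dilutions in triplicate, cells at 6 × 10^5 cells/mL. Absorbance at 540 and 690 nm, median OD of three wells. CC50 is the concentration that lowers OD540 of the mock-infected control by 50%.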
# [8] = Cytotoxicity against human BT549 cells assessed as cell growth at 10^-5 M after 48 hrs by SRB assay relative to control; assay type: functional; conditions: BT-549, 48 h, read-out: Activity; how it was run: as §1
# [9] = Cytotoxicity against human NCI-H226 cells assessed as cell growth at 10^-5 M after 48 hrs by SRB assay relative to control; assay type: functional; conditions: NCI-H226, 48 h, read-out: Activity; how it was run: as §1
# [10] = Cytotoxicity against human COLO205 cells assessed as cell growth at 10^-5 M after 48 hrs by SRB assay relative to control; assay type: functional; conditions: COLO 205, 48 h, read-out: Activity; how it was run: as §1
# [11] = Cytotoxicity against human HCT116 cells assessed as cell growth at 10^-5 M after 48 hrs by SRB assay relative to control; assay type: functional; conditions: HCT-116, 48 h, read-out: Activity; how it was run: as §1
# [12] = Cytotoxicity against human HOP62 cells assessed as cell growth at 10^-5 M after 48 hrs by SRB assay relative to control; assay type: functional; conditions: HOP-62, 48 h, read-out: Activity; how it was run: as §1
# [13] = Cytotoxicity against human CCRF-CEM cells assessed as cell growth at 10^-5 M after 48 hrs by SRB assay relative to control; assay type: functional; conditions: read-out: Activity; how it was run: as §1
# [14] = Cytotoxicity against mouse NIH/3T3 cells assessed as decrease in cell survival after 48 hrs by MTT assay; assay type: toxicity, NIH3T3
# [15] = Cytotoxicity against human MDA-MB-435 cells assessed as cell growth at 10^-5 M after 48 hrs by SRB assay relative to control; assay type: functional; conditions: MDA-MB-435, 48 h, read-out: Activity; how it was run: as §1
# [16] = Cytotoxicity against human MCF7 cells assessed as cell growth at 10^-5 M after 48 hrs by SRB assay relative to control; assay type: functional; conditions: MCF7, 48 h, read-out: Activity; how it was run: as §1
# [17] = Cytotoxicity against human HL-60(TB) cells assessed as cell growth at 10^-5 M after 48 hrs by SRB assay relative to control; assay type: functional; conditions: HL-60, 48 h, read-out: Activity
# How it was run: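 NCI-60 one-dose primary screen run by the US NCI under its protocol. Single concentration of 10 µM across the 60-line human tumour panel, which includes HL-60(TB). Read-out is growth percent for each cell line. Lines reduced to about 32% growth or less are taken forward to full-panel testing over a 5-log dose range.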
# [18] = Selectivity index, ratio of CC50 for human MT4 cells to EC50 for HIV2 ROD; assay type: toxicity, cell-based; conditions: read-out: Ratio CC50/EC50
# How it was run: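 HIV-1 IIIB and HIV-2 ROD tested in MT-4 cells by MTT. Serial fivefold dilutions of compound added to triplicate mock- and virus-infected wells. MT-4 cells at 6 × 10^5 cells/mL. Absorbance read at 540/690 nm; median OD of three wells used. CC50 is the concentration reducing mock-infected OD540 by 50%. […]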
# [19] = Cytotoxicity against human K562 cells assessed as cell growth at 10^-5 M after 48 hrs by SRB assay relative to control; assay type: functional; conditions: K562, 48 h, read-out: Activity; how it was run: as §1
# [20] = Cytotoxicity against human IGROV1 cells assessed as cell growth at 10^-5 M after 48 hrs by SRB assay relative to control; assay type: functional; conditions: IGROV-1, 48 h, read-out: Activity; how it was run: as §1
# [21] = Cytotoxicity against human Hs 578T cells assessed as cell growth at 10^-5 M after 48 hrs by SRB assay relative to control; assay type: functional; conditions: read-out: Activity; how it was run: as §1
# [22] = Cytotoxicity against human SR cells assessed as cell growth at 10^-5 M after 48 hrs by SRB assay relative to control; assay type: functional; conditions: read-out: Activity; how it was run: as §2
# [23] = Cytotoxicity against human NCI-H322M cells assessed as cell growth at 10^-5 M after 48 hrs by SRB assay relative to control; assay type: functional; conditions: read-out: Activity; how it was run: as §1
# [24] = Cytotoxicity against human MALME-3M cells assessed as cell growth at 10^-5 M after 48 hrs by SRB assay relative to control; assay type: functional; conditions: read-out: Activity; how it was run: as §1
# [25] = Cytotoxicity against human SNB19 cells assessed as cell growth at 10^-5 M after 48 hrs by SRB assay relative to control; assay type: functional; conditions: SNB-19, 48 h, read-out: Activity; how it was run: as §2
# [26] = Cytotoxicity against human NCI-ADR-RES cells assessed as cell growth at 10^-5 M after 48 hrs by SRB assay relative to control; assay type: functional; conditions: read-out: Activity; how it was run: as §1
# [27] = Cytotoxicity against human PC3 cells assessed as cell growth at 10^-5 M after 48 hrs by SRB assay relative to control; assay type: functional; conditions: PC-3, 48 h, read-out: Activity; how it was run: as §1
# [28] = Cytotoxicity against human UACC257 cells assessed as cell growth at 10^-5 M after 48 hrs by SRB assay relative to control; assay type: functional; conditions: UACC-257, 48 h, read-out: Activity; how it was run: as §2
# [29] = Cytotoxicity against human EKVX cells assessed as cell growth at 10^-5 M after 48 hrs by SRB assay relative to control; assay type: functional; conditions: read-out: Activity; how it was run: as §1
# [30] = Cytotoxicity against human A498 cells assessed as cell growth at 10^-5 M after 48 hrs by SRB assay relative to control; assay type: functional; conditions: A498, 48 h, read-out: Activity; how it was run: as §1
# [31] = Cytotoxicity against human LOXIMVI cells assessed as cell growth at 10^-5 M after 48 hrs by SRB assay relative to control; assay type: functional; conditions: LOX IMVI, read-out: Activity; how it was run: as §1
# [32] = Cytotoxicity against human HT-29 cells assessed as cell growth at 10^-5 M after 48 hrs by SRB assay relative to control; assay type: functional; conditions: HT-29, 48 h, read-out: Activity; how it was run: as §1
structure (smiles),measurement,setting,value
Cc1ccc(C(C)C)c(OCc2nnc(SCC(=O)Nc3ccc(Cl)cc3)n2Cc2ccccc2)c1,growth at 10 µM,[1],76.9%
same,growth at 10 µM,[2],90.5%
same,growth at 10 µM,[3],75.7%
same,growth at 10 µM,[4],83.8%
same,growth at 10 µM,[5],78%
same,growth at 10 µM,[6],113%
same,CC50 at 120 h,[7],65.9 µg/mL
same,growth at 10 µM,[8],97.4%
same,growth at 10 µM,[9],88%
same,growth at 10 µM,[10],78.2%
same,growth at 10 µM,[11],52.9%
same,growth at 10 µM,[12],81.2%
same,growth at 10 µM,[13],72.7%
same,IC50 at 48 h,[14],> 100 µg/mL
same,growth at 10 µM,[15],103%
same,growth at 10 µM,[16],75.7%
same,growth at 10 µM,[17],83.9%
same,selectivity ratio,[18],< 1
same,growth at 10 µM,[19],97.5%
same,growth at 10 µM,[20],69.4%
same,growth at 10 µM,[21],75.5%
same,growth at 10 µM,[22],-6.63%
same,growth at 10 µM,[23],72.5%
same,growth at 10 µM,[24],75.6%
same,growth at 10 µM,[25],80.3%
same,growth at 10 µM,[26],69.1%
same,growth at 10 µM,[27],71.9%
same,growth at 10 µM,[28],105%
same,growth at 10 µM,[29],69.6%
same,growth at 10 µM,[30],78%
same,growth at 10 µM,[31],64.4%
same,growth at 10 µM,[32],70%
Cc1ccc(C(C)C)c(OCc2nnc(SCC(=O)Nc3ccc(S(N)(=O)=O)cc3)n2Cc2ccccc2)c1,growth at 10 µM,[1],54.3%
same,growth at 10 µM,[2],50.3%
same,growth at 10 µM,[3],69.1%
same,growth at 10 µM,[4],40.8%
same,growth at 10 µM,[5],75.2%
same,growth at 10 µM,[6],89.3%
same,CC50 at 120 h,[7],13 µg/mL
same,growth at 10 µM,[8],65.8%
same,growth at 10 µM,[9],66.6%
same,growth at 10 µM,[10],90.2%
same,growth at 10 µM,[11],66.1%
same,growth at 10 µM,[12],79.1%
same,growth at 10 µM,[13],35.6%
same,IC50 at 48 h,[14],> 100 µg/mL
same,growth at 10 µM,[15],76.2%
same,growth at 10 µM,[16],50%
same,growth at 10 µM,[17],68.2%
same,selectivity ratio,[18],< 1
same,growth at 10 µM,[19],78.4%
same,growth at 10 µM,[20],90.1%
same,growth at 10 µM,[21],86.2%
same,growth at 10 µM,[22],65.1%
same,growth at 10 µM,[23],89.3%
same,growth at 10 µM,[24],84.3%
same,growth at 10 µM,[25],88.4%
same,growth at 10 µM,[26],77.1%
same,growth at 10 µM,[27],31.1%
same,growth at 10 µM,[28],89%
same,growth at 10 µM,[29],55.5%
same,growth at 10 µM,[30],74.7%
same,growth at 10 µM,[31],68.2%
same,growth at 10 µM,[32],72.4%
CC(=O)Nc1ccc(OCc2nnc(SCC(=O)Nc3ccc(Br)cc3)n2Cc2ccccc2)cc1,growth at 10 µM,[1],56.4%
same,growth at 10 µM,[2],69.8%
same,growth at 10 µM,[3],75%
same,growth at 10 µM,[4],72.2%
same,growth at 10 µM,[5],70.9%
same,growth at 10 µM,[6],102%
same,CC50 at 120 h,[7],≥ 3.99 µg/mL
same,growth at 10 µM,[8],72.4%
same,growth at 10 µM,[9],80.3%
same,growth at 10 µM,[10],105%
same,growth at 10 µM,[11],53.2%
same,growth at 10 µM,[12],90.3%
same,growth at 10 µM,[13],56.3%
same,IC50 at 48 h,[14],> 100 µg/mL
same,growth at 10 µM,[15],66%
same,growth at 10 µM,[16],70.2%
same,growth at 10 µM,[17],63.8%
same,selectivity ratio,[18],≤ 1
same,growth at 10 µM,[19],28.9%
same,growth at 10 µM,[20],83.2%
same,growth at 10 µM,[21],97.9%
same,growth at 10 µM,[22],97.7%
same,growth at 10 µM,[23],81.2%
same,growth at 10 µM,[24],93.8%
same,growth at 10 µM,[25],92.3%
same,growth at 10 µM,[26],68.2%
same,growth at 10 µM,[27],54.2%
same,growth at 10 µM,[28],98.4%
same,growth at 10 µM,[29],70%
same,growth at 10 µM,[30],82.1%
same,growth at 10 µM,[31],33.4%
same,growth at 10 µM,[32],93.9%
